≈ marks a conversion by molar mass, not a printed value.
How the values were obtained:
Poliovirus 1 = assay: microbe, parasite or virus in culture; type: functional; settings: Enterovirus C; read-out: ED50 (the source's name)
CV-1 = assay: Chemotherapeutic index in CV-1 cells (chemotherapeutic index=50% cytotoxic dose/50% effective dose).; type: functional, Cercopithecidae
In short: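 Index = 50% cytotoxic dose / 50% plaque-inhibition dose. For cytotoxicity, 200 cells/mL in suspension were mixed with 10% FBS MEM carrying serial compound dilutions and incubated 7 days at 37 °C under 5% CO2. Colonies were stained with 1% crystal violet and counted, and the 50% cytotoxic dose was read from the dose-response curve.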

Enterovirus [1] = assay: Antiviral activity against rhinovirus 10 using plaque-inhibition assay; type: functional; settings: read-out: ED50 (the source's name)
In short: (§1)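 Plaque reduction: confluent monolayers were infected with 100-200 PFU. Hela (Ohio) cells were used for rhinoviruses 10 and 1A and coxsackieviruses B4 and A9, CV-1 for poliovirus type 1 Mahoney, and LLC-MK2 for enterovirus 70. Cells were overlaid with 2.0% agar in MEM plus 4% FBS containing serial compound concentrations. Incubation was 37 °C for polio/coxsackie and 33 °C for rhino/enterovirus, with a neutral red (0.004%) second overlay. ED50 was taken from the dose-response curve.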

Enterovirus [2] = assay: Antiviral activity against rhinovirus 1A using plaque-inhibition assay; type: functional; settings: read-out: ED50 (the source's name)
In short: as §1

HeLa [3] = assay: Antiviral activity was measured against Hela cells injected with coxsackie virus type B4; type: functional, Homo sapiens
In short: as §1

HeLa [4] = assay: Antiviral activity was measured against Hela cells injected with rhinovirus 10; type: functional, Homo sapiens
In short: (§2)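 Rhinovirus spectrum in Hela cells: infected cultures were kept 3 days at 33 °C, stained with crystal violet and examined microscopically for cytopathic effect. The end point was 50% inhibition.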

HeLa [5] = assay: Antiviral activity was measured against Hela cells injected with rhinovirus 19; type: functional, Homo sapiens
In short: as §2

HeLa [6] = assay: Antiviral activity was measured against Hela cells injected with rhinovirus 1A; type: functional, Homo sapiens
In short: as §2

LLC-MK2 = assay: Antiviral activity was measured against LLC-MK2 cells injected with enterovirus 70; type: functional, Cercopithecidae
In short: as §1

With `CC(C)S(=O)(=O)Nc1cccc(C(=O)Nc2ccc(F)cc2)c1` the EC50 (Poliovirus 1) was 4.2 µg/mL (≈ 12.5 µM).
In the case of `CC(C)S(=O)(=O)Nc1cccc(C(=O)NC(C)(C)C)c1`, the EC50 (Poliovirus 1) is reported as > 50 µg/mL.
In the case of `COc1ccc(/C(=N/O)c2cccc(NS(=O)(=O)N(C)C)c2)c(OC)c1`, the Chemotherapeutic index (CV-1) is reported as 1.8, the EC50 (Poliovirus 1) is reported as 19.5 µg/mL (≈ 51.4 µM) and the EC50 (Enterovirus [1]) is reported as 4 µg/mL (≈ 10.5 µM).
`CN(C)S(=O)(=O)Nc1ccccc1C(=O)Nc1ccccc1` showed an EC50 (Poliovirus 1) of 25 µg/mL (≈ 78.3 µM).
Work on `CCOc1ccc(/C(=N\O)c2cccc(NS(=O)(=O)N(C)C)c2)cc1` yielded an EC50 (Poliovirus 1) of 5.5 µg/mL (≈ 15.1 µM).
For `CS(=O)(=O)Nc1cccc(C(=O)Nc2ccccc2)c1`, the EC50 (Poliovirus 1) was > 50 µg/mL.
Work on `Cc1ccc(/C(=N\O)c2cccc(NS(=O)(=O)N(C)C)c2)cc1` yielded a Chemotherapeutic index (CV-1) of 86, an EC50 (Poliovirus 1) of 0.44 µg/mL (≈ 1.32 µM) and an EC50 (Enterovirus [1]) of 0.41 µg/mL (≈ 1.23 µM).
`CCCCCCc1ccc(NC(=O)c2ccc(NS(=O)(=O)N(C)C)cc2)cc1` showed a Chemotherapeutic index (CV-1) of 11, an EC50 (Poliovirus 1) of 0.16 µg/mL (≈ 0.396 µM) and an EC50 (Enterovirus [2]) of 0.24 µg/mL (≈ 0.595 µM).
`COCc1ccc(/C(=N\O)c2cccc(NS(=O)(=O)N(C)C)c2)cc1` was tested, and the Chemotherapeutic index (CV-1) was 28, the EC50 (Poliovirus 1) was 0.25 µg/mL (≈ 0.688 µM) and the EC50 (Enterovirus [1]) was 0.36 µg/mL (≈ 0.991 µM).
For `COC(=O)c1cccc(NC(=O)c2ccc(NS(=O)(=O)N(C)C)cc2)c1`, the EC50 (Poliovirus 1) was 1.2 µg/mL (≈ 3.18 µM).
In the case of `COCc1ccc(/C(=N\O)c2cccc(NS(=O)(=O)C(C)C)c2)cc1`, the Chemotherapeutic index (CV-1) is reported as 68, the EC50 (Poliovirus 1) is reported as 0.22 µg/mL (≈ 0.607 µM) and the EC50 (Enterovirus [1]) is reported as 0.98 µg/mL (≈ 2.7 µM).
`CN(C)S(=O)(=O)Nc1cccc(C(=O)Nc2ccccn2)c1` was tested, and the EC50 (Poliovirus 1) was 44 µg/mL (≈ 137 µM).
Work on `CN(C)S(=O)(=O)Nc1ccc(C(=O)Nc2ccc(I)cc2)cc1` yielded a Chemotherapeutic index (CV-1) of 5, an EC50 (Poliovirus 1) of 0.3 µg/mL (≈ 0.674 µM) and an EC50 (Enterovirus [2]) of 0.3 µg/mL (≈ 0.674 µM).
For `CN(C)S(=O)(=O)Nc1cccc(/C(=N/O)c2ccccc2)c1`, the Chemotherapeutic index (CV-1) was 24, the EC50 (Poliovirus 1) was 0.79 µg/mL (≈ 2.47 µM) and the EC50 (Enterovirus [1]) was 0.54 µg/mL (≈ 1.69 µM).
`CC(C)S(=O)(=O)Nc1cccc(C(=O)Nc2ccccc2N)c1` was tested, and the EC50 (Poliovirus 1) was > 50 µg/mL.
In the case of `CC(C)S(=O)(=O)Nc1cccc(C(=O)Nc2cccc([N+](=O)[O-])c2)c1`, the EC50 (Poliovirus 1) is reported as > 25 µg/mL.
Work on `CCc1ccc(NC(=O)c2ccc(NS(=O)(=O)N(C)C)cc2)cc1` yielded a Chemotherapeutic index (CV-1) of 10, an EC50 (Poliovirus 1) of 0.36 µg/mL (≈ 1.04 µM) and an EC50 (Enterovirus [2]) of 0.2 µg/mL (≈ 0.576 µM).
In the case of `CN(C)S(=O)(=O)Nc1ccc(Cl)c(C(=O)Nc2ccc(Cl)cc2)c1`, the EC50 (Poliovirus 1) is reported as > 50 µg/mL.
`CN(C)S(=O)(=O)Nc1ccc(C(=O)Nc2ccc(Cl)cc2)cc1` gave a Chemotherapeutic index (CV-1) of 220, an EC50 (Poliovirus 1) of 0.5 µg/mL (≈ 1.41 µM) and an EC50 (Enterovirus [2]) of 0.32 µg/mL (≈ 0.904 µM).
`COc1ccc(/C(=N\O)c2cccc(NS(=O)(=O)N(C)C)c2)cc1OC` showed an EC50 (Poliovirus 1) of 0.55 µg/mL (≈ 1.45 µM).
`CC(C)S(=O)(=O)Nc1cccc(C(=O)NC(c2ccccc2)c2ccccc2)c1` was tested, and the EC50 (Poliovirus 1) was > 50 µg/mL.
Work on `CC(C)S(=O)(=O)Nc1cccc(C(=O)Nc2ccc(Cl)cc2)c1` yielded an EC50 (Poliovirus 1) of 1.2 µg/mL (≈ 3.4 µM).
Compound `CC(C)S(=O)(=O)Nc1cccc(C(=O)Nc2ccc(Br)cc2)c1` has an EC50 (Poliovirus 1) of 0.7 µg/mL (≈ 1.76 µM).
With `COc1ccc(/C(=N\O)c2cccc(NS(=O)(=O)N(C)C)c2)cc1` the Chemotherapeutic index (CV-1) was 56, the ED50 (HeLa [3]) was 0.64 µg/mL (≈ 1.83 µM) and the ED50 (HeLa [4]) was 0.26 µg/mL (≈ 0.744 µM). The ED50 (HeLa [5]) was 0.44 µg/mL (≈ 1.26 µM), the ED50 (HeLa [6]) was 0.29 µg/mL (≈ 0.83 µM) and the EC50 (Poliovirus 1) was 0.26 µg/mL (≈ 0.744 µM). For the same compound, the EC50 (Enterovirus [1]) was 0.29 µg/mL (≈ 0.83 µM) and the ED50 (LLC-MK2) was 0.75 µg/mL (≈ 2.15 µM).
Compound `CN(C)S(=O)(=O)Nc1cccc(C(=O)Nc2ccc(C(F)(F)F)cc2)c1` has an EC50 (Poliovirus 1) of 0.46 µg/mL (≈ 1.19 µM).
`CCCCc1ccc(NC(=O)c2ccc(NS(=O)(=O)C(C)C)cc2)cc1` gave an EC50 (Poliovirus 1) of 0.16 µg/mL (≈ 0.427 µM).
`CN(C)S(=O)(=O)Nc1cccc(C(=O)Nc2cccc(Cl)c2)c1` was tested, and the EC50 (Poliovirus 1) was 1.5 µg/mL (≈ 4.24 µM).
Work on `O=C(Nc1ccccc1)c1cccc(NS(=O)(=O)N2CCCCC2)c1` yielded an EC50 (Poliovirus 1) of 11 µg/mL (≈ 30.6 µM).
Work on `CC(C)Cc1ccc(NC(=O)c2ccc(NS(=O)(=O)N(C)C)cc2)cc1` yielded a Chemotherapeutic index (CV-1) of 7, an EC50 (Poliovirus 1) of 0.16 µg/mL (≈ 0.426 µM) and an EC50 (Enterovirus [2]) of 0.13 µg/mL (≈ 0.346 µM).
In the case of `CN(C(=O)c1ccc(NS(=O)(=O)N(C)C)cc1)c1ccc(Cl)cc1`, the EC50 (Poliovirus 1) is reported as > 25 µg/mL.
In the case of `CN(C)S(=O)(=O)Nc1cccc(/C(=N/O)c2cccc(CO)c2)c1`, the Chemotherapeutic index (CV-1) is reported as 20, the EC50 (Poliovirus 1) is reported as 0.5 µg/mL (≈ 1.43 µM) and the EC50 (Enterovirus [1]) is reported as 1.6 µg/mL (≈ 4.58 µM).
`CC(C)S(=O)(=O)Nc1cccc(C(=O)Nc2ccccc2C(F)(F)F)c1` gave an EC50 (Poliovirus 1) of 0.6 µg/mL (≈ 1.55 µM).
`CC(C)S(=O)(=O)Nc1cccc(C(=O)Nc2cccc(Cl)c2)c1` was tested, and the EC50 (Poliovirus 1) was 1.5 µg/mL (≈ 4.25 µM).
For `O=C(Nc1ccccc1)c1cccc(NS(=O)(=O)c2ccccc2)c1`, the EC50 (Poliovirus 1) was 17 µg/mL (≈ 48.2 µM).
`CN(C)S(=O)(=O)Nc1cc(C(=O)Nc2ccccc2)ccc1Cl` showed an EC50 (Poliovirus 1) of 10 µg/mL (≈ 28.3 µM).
With `COc1ccc(/C(=N/O)c2cccc(NS(=O)(=O)N(C)C)c2)cc1` the Chemotherapeutic index (CV-1) was 3.4, the EC50 (Poliovirus 1) was 7.6 µg/mL (≈ 21.8 µM) and the EC50 (Enterovirus [1]) was 5.4 µg/mL (≈ 15.5 µM).
Compound `COc1ccc(NC(=O)c2cccc(NS(=O)(=O)N(C)C)c2)cc1` has an EC50 (Poliovirus 1) of 4 µg/mL (≈ 11.4 µM).
`CC(C)S(=O)(=O)n1c(N)nc2ccc(/C(=N/O)c3ccccc3)cc21` [ENVIROXIME] showed an EC50 (Poliovirus 1) of 0.032 µg/mL (≈ 0.0893 µM) and an EC50 (Enterovirus [1]) of 0.024 µg/mL (≈ 0.067 µM).
In the case of `CC(C)S(=O)(=O)n1c(N)nc2ccc(/C(=N\O)c3ccccc3)cc21` [ZINVIROXIME], the Chemotherapeutic index (CV-1) is reported as 61, the EC50 (Poliovirus 1) is reported as 0.14 µg/mL (≈ 0.391 µM) and the EC50 (Enterovirus [1]) is reported as 0.24 µg/mL (≈ 0.67 µM).

Source: ChEMBL document CHEMBL1123419, “Synthesis and antiviral activity of sulfonamidobenzophenone oximes and sulfonamidobenzamides” (1986)
